Measured values as given in PMC3580179 (Biopharmaceutics & drug disposition, 2010).
Where “and” joins values, the source holds several entries; their conditions need not be identical. Identical values can stand only once. Like-named read-outs stand apart in the source and are kept apart here. Marks after values point to notes of the source that are not given here.

How the values were obtained:
[1] = Pharmacokinetics after intravenous administration to rats; format: in vivo, male Sprague-Dawley rats; conditions: rat; for MRT / Vd / clearance / half-life / AUC(0-inf): male, Sprague-Dawley; for AUC(0-inf): AUC0-∞
Outline: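 Male Sprague-Dawley rats (250–300 g) with jugular vein cannulae, fed antioxidant-free AIN-76A diet and acclimatized 3 days. Single i.v. dose of 10 or 20 mg/kg via cannula in Cremophor EL/tween-80/ethanol/water (2:1:1:6). Blood (200 μL) sampled from 2 min to 36 h; plasma stored at −80°C and assayed by HPLC-UV. Non-compartmental analysis: log-linear trapezoidal AUC, CL = Dose/AUC0-∞, MRT = AUMC0-∞/AUC0-∞.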

[2] = Blood cell partitioning; format: in vitro ADME; conditions: rat, fresh pooled rat blood
Outline: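 Fresh pooled rat blood spiked 1:100 with test compound in methanol (final 10 μg/mL). Incubated 2 h at 37°C in a shaking water bath. Plasma separated at once by centrifugation and assayed by HPLC-UV to give the blood-to-plasma concentration ratio (CB/CP). Run in triplicate.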

[3] = Pharmacokinetics after oral administration to rats; format: in vivo, male Sprague-Dawley rats; conditions: rat; for Cmax / AUC(0-inf) / MRT / half-life: male, Sprague-Dawley, po
[4] = format: in vivo, Nrf2 wild type C57BL/6J (+/+) mice; conditions: for AUC / Cmax / MRT / Tmax: male, C57BL/6J, mouse, plasma
Outline: (§1)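 Age-matched male C57BL/6J mice, Nrf2 (+/+) or (−/−), 10–15 weeks old, on AIN-76A diet from 3 days before dosing. Dosed 500 mg/kg by oral gavage after an overnight fast, or 100 mg/kg i.p.; vehicle Cremophor EL/tween-80/ethanol/water (2:1:1:6). Composite sampling by heart puncture from 2 min (i.p. only) or 7.5 min to 36 h, three mice per time point. Non-compartmental analysis; t1/2 = ln2/kel from terminal slope.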

[5] = format: in vivo, Nrf2 knockout C57BL/6J (−/−) mice; conditions: for AUC0-∞ /Dose: Nrf2(−/−) mice; for AUC, folds increase: Nrf2(−/−) vs Nrf2(+/+) mice; for AUC / Cmax / MRT / Tmax / half-life: male, C57BL/6J, mouse, plasma
Outline: as §1

[6] = p.o. 250 mg/kg, regular emulsion

For `O=C(CC(=O)c1ccccc1)c1ccccc1` [DBM, 1,3-Diphenyl-1,3-propanedione], the MRT ([1]; plasma, iv, 10 mg/kg) was 10.4 ± 3.33 h, the Vd ([1]; plasma, iv, 10 mg/kg) was 6.75 ± 1.85 L/kg and the clearance ([1]; plasma, iv, 10 mg/kg) was 11.8 mL/min/kg. The half-life ([1]; plasma, iv, 10 mg/kg) was 14.4 ± 5 h, the AUC(0-inf) ([1]; plasma, iv, 10 mg/kg, i.v. 10 mg/kg) was 16500 ± 7850 ng·h/mL and the MRT ([1]; plasma, iv, 20 mg/kg) was 10.2 ± 6.1 h. The Vd ([1]; plasma, iv, 20 mg/kg) was 7.35 ± 4.26 L/kg, the clearance ([1]; plasma, iv, 20 mg/kg) was 12 mL/min/kg and the half-life ([1]; plasma, iv, 20 mg/kg) was 12 ± 5.34 h. The AUC(0-inf) ([1]; plasma, iv, 20 mg/kg, i.v. 20 mg/kg) was 27900 ± 2400 ng·h/mL, the clearance ([1]; whole blood, intravenous, 10 mg/kg) was roughly 12.7 mL/min/kg and the “AUC0-∞ /Dose” value ([1]; i.v. 10 mg/kg, 10 mg/kg) was 1.65 (μg·h/mL)/(mg/kg) and 1.65 ± 0.79 (μg·h/mL)/(mg/kg). For the same compound, the “AUC0-∞” value ([1]; i.v. 20 mg/kg, 20 mg/kg) was 28000 ± 2400 ng·h/mL, the “AUC0-∞ /Dose” value ([1]; i.v. 20 mg/kg, 20 mg/kg) was 1.40 (μg·h/mL)/(mg/kg) and 1.40 ± 0.12 (μg·h/mL)/(mg/kg) and the blood plasma ratio at 2 h, 10 μg/mL [2] was 0.93 ± 0.19. It also gave a Cmax ([3]; in vivo, 250 mg/kg) of 2880 ± 740 ng/mL, an AUC(0-inf) ([3]; plasma, 10 mg/kg) of 2250 ± 330 ng·h/mL and a Cmax ([3]; plasma, 10 mg/kg) of 340 ± 40 ng/mL. It also gave an MRT ([3]; plasma, 10 mg/kg) of 7.6 ± 2.3 h, a half-life ([3]; plasma, 10 mg/kg) of 11 ± 3 h and an AUC(0-inf) ([3]; plasma, 50 mg/kg) of 9460 ± 1620 ng·h/mL. It also gave a Cmax ([3]; plasma, 50 mg/kg) of 1500 ± 410 ng/mL, an MRT ([3]; plasma, 50 mg/kg) of 9.4 ± 2 h and a half-life ([3]; plasma, 50 mg/kg) of 9.3 ± 2 h. The AUC(0-inf) ([3]; plasma, 250 mg/kg) was 30400 ± 6890 ng·h/mL, the Cmax ([3]; plasma, 250 mg/kg) was 3020 ± 660 ng/mL and the MRT ([3]; plasma, 250 mg/kg) was 12 ± 4.3 h. The half-life ([3]; plasma, 250 mg/kg) was 11 ± 8 h, the “AUC0-∞ /Dose” value ([3]; p.o. 10 mg/kg, regular emulsion) was 0.225 ± 0.033 (μg·h/mL)/(mg/kg) and the “Ka (absorption rate constant)” value ([3]; p.o. 50 mg/kg, regular emulsion, Gastroplus three-compartment fitting) was 0.029 ± 0.046 h⁻¹. For the same compound, the “AUC0-∞ /Dose” value [3, 6] was 0.122 ± 0.027 ^a (μg·h/mL)/(mg/kg), the “fraction absorbed in GIT (deconvolution analysis)” value [3, 6] was 10.8% and the Tmax ([3]; p.o. 250 mg/kg, regular emulsion, 250 mg/kg) was 4.0 ± 2.0 h. The “AUC0-∞ /Dose” value ([4]; Nrf2(+/+) mice, i.p. 100 mg/kg) was 0.096 (μg·h/mL)/(mg/kg), the “AUC0-∞ /Dose” value ([4]; Nrf2(+/+) mice, p.o. 500 mg/kg) was 0.129 (μg·h/mL)/(mg/kg) and the “Apparent terminal t1/2” value ([4]; Nrf2(+/+) mice, p.o. 500 mg/kg, 500 mg/kg) was 6.09 h. It also gave an AUC ([4]; ip, 100 mg/kg) of 9620 ng·h/mL, a Cmax ([4]; ip, 100 mg/kg) of 4560 ng/mL and an MRT ([4]; ip, 100 mg/kg) of 2.76 h. The Tmax ([4]; ip, 100 mg/kg) was 0.25 h, the AUC ([4]; po, 500 mg/kg) was 64600 ng·h/mL and the Cmax ([4]; po, 500 mg/kg) was 23200 ng/mL. It also gave an MRT ([4]; po, 500 mg/kg) of 4.73 h, a Tmax ([4]; po, 500 mg/kg) of 0.25 h and a peak plasma concentration ([4]; mice, i.p. 100 mg/kg, genotype not given, context Nrf2(+/+)) of 20.4 µM. For the same compound, the “AUC0-∞ /Dose” value ([5]; i.p. 100 mg/kg) was 0.221 (μg·h/mL)/(mg/kg), the “AUC0-∞ /Dose” value ([5]; p.o. 500 mg/kg) was 0.171 (μg·h/mL)/(mg/kg) and the “AUC, folds increase” value ([5]; i.p. 100 mg/kg) was 2.3 fold. For the same compound, the “AUC, folds increase” value ([5]; p.o. 500 mg/kg) was 1.3 fold, the “apparent terminal half-life, fold increase” value ([5]; Nrf2 knockout vs wild type mice, i.p. 100 mg/kg) was 2 fold and the AUC ([5]; ip, 100 mg/kg) was 22100 ng·h/mL. The Cmax ([5]; ip, 100 mg/kg) was 6860 ng/mL, the MRT ([5]; ip, 100 mg/kg) was 5.15 h and the Tmax ([5]; ip, 100 mg/kg) was 0.25 h. For the same compound, the half-life ([5]; ip, 100 mg/kg) was 5.04 h, the AUC ([5]; po, 500 mg/kg) was 85600 ng·h/mL and the Cmax ([5]; po, 500 mg/kg) was 17400 ng/mL. For the same compound, the MRT ([5]; po, 500 mg/kg) was 6.36 h, the Tmax ([5]; po, 500 mg/kg) was 0.25 h and the half-life ([5]; po, 500 mg/kg) was 8.52 h.
